The term pIC50 denotes the IC50 on a negative log10 scale, so that one unit is a factor of ten. By inhibition is commonly meant how much of the control response was suppressed. A word on the CC50: it is the concentration at which the toxic effect on the cells reaches its halfway point. High values mean lower toxicity to the cells, low ones greater toxicity to the cells. As usually defined, the pEC50 is the negative decadic logarithm of the EC50, by convention in mol/L.

Data set [1] deals with NS3 helicase (Hepatitis C virus genotype 1a). As to the kind of experiment: Inhibition of HCV 1a NS3 helicase by fluorimetry.
Data set [2] concerns Hepatitis C virus. In words: Antiviral activity against HCV 1b infected in human HuH7 cells assessed as inhibition of viral RNA replication at 5.8 uM after 4 days by replicon assay. Type of data set: functional, Hepacivirus hominis. The following applies: genotype 1b, Huh-7, 96 h. In short, it runs like this: (§1)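 Huh-7 cells carrying genotype 1b subgenomic replicon; compounds in DMSO tested from 1 to 200 μM or 1 μM to 1 mM depending on solubility; luminescence-based replicon RNA amplification assay; EC50 = concentration reducing luminescence by 50%.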

Data set [3] can be described thus: Cytotoxicity against human HuH7 cells after3 days by XTT assay. (In general: Tetrazolium assays rely on reduction of a dye to a coloured formazan, in cell work by metabolically active cells.)
The subject of data set [4] is Hepatitis C virus. In words: Antiviral activity against HCV 1b infected in human HuH7 cells assessed as inhibition of viral RNA replication after 4 days by replicon assay. Type of data set: functional, organism-based, Hepacivirus hominis. The following applies: genotype 1b, Huh-7, 96 h. In short, it runs like this:
as §1

The test system of data set [5] is Nucleic Acid. As to the kind of experiment: Binding affinity to HCV dsRNA assessed as inhibition of ethidium bromide RNA intercalation by gel migration retardation assay. Type of data set: nucleic-acid assay. The following applies: Hepacivirus hominis. In outline: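 dsRNA gel migration retardation assay: compound incubated with dsRNA, ethidium bromide staining; intercalation read as partial or total disappearance of the dsRNA band; DMSO and epidoxorubicin controls.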

Data set [6] is described as follows: Therapeutic index, ratio of CC50 for human HuH7 cells to EC50 for HCV 1b. Type of data set: cell-based, Huh-7. The conditions noted are these: read-out: Ratio CC50/EC50. In short, it runs like this: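 Therapeutic index calculated as CC50 (XTT, replicon-bearing Huh-7 cells) divided by EC50 (luminescence replicon assay, genotype 1b).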
The subject of data set [7] is Nucleic Acid. As to the kind of experiment: Binding affinity to […] assessed as inhibition of ethidium bromide DNA intercalation by gel migration retardation assay. Type of data set: nucleic-acid assay. The following applies: Hepacivirus hominis. In outline: (§2)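 dsNA gel migration retardation assay on dsDNA: compound (100 or 500 μM) incubated with dsDNA, ethidium bromide staining; intercalation read as partial or total loss of the dsDNA band; DMSO as negative and epidoxorubicin as positive control.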

In data set [8] the test system is Nucleic Acid. In words: Binding affinity to […] assessed as inhibition of ethidium bromide DNA intercalation at 100 uM by gel migration retardation assay. Type of data set: nucleic-acid assay. The following applies: Hepacivirus hominis. In short, it runs like this:
as §2

Data set [9] in a line: Inhibition of HCV NS3 helicase in presence of 0.5 mM ATP. The arrangement: species or system Hepacivirus hominis.
Data set [10] deals with Hepatitis C virus. In words: Antiviral activity against HCV 1b infected in mutant human HuH7 cells assessed as inhibition of viral RNA replication after 4 days by replicon assay. The following applies: genotype 1b, Huh-7, 96 h. Type of data set: functional, organism-based, Hepacivirus hominis. On the technique in general: Replicon systems follow genome replication, usually without infectious particles.

The nature of data set [11]: Inhibition of HCV NS3 helicase in presence of 1.5 mM ATP. The arrangement: species or system Hepacivirus hominis.
A short description of data set [12]: Inhibition of HCV NS3 helicase in presence of 2.5 mM ATP. The arrangement: species or system Hepacivirus hominis.
Data set [13] concerns Hepatitis C virus. As to the kind of experiment: Antiviral activity against HCV 1b infected in human HuH7 cells assessed as inhibition of viral RNA replication at 10 uM after 4 days by replicon assay. The conditions noted are these: genotype 1b, Huh-7, 168 h, in the assay text read “after 7 days” for “after 4 days”. Type of data set: functional, Hepacivirus hominis. In short, it runs like this: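 Huh-7 cells with genotype 1b subgenomic replicon seeded at 4 × 10⁵ per dish in DMEM, grown 7 days with 0, 1, 10 or 100 μM compound; 5 μg total RNA reverse transcribed (3UTR, oligo(dT)15, random hexamer primers), equal cDNA used for real-time PCR (45 cycles, 56 °C annealing) to quantify replicon RNA.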

Data set [14] can be described thus: Inhibition of HCV 3a NS3 helicase by fluorimetry. The arrangement: species or system Hepatitis C virus subtype 3a. In outline: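 Fluorometric helicase unwinding assay with a dsDNA substrate at 37 °C; NS3 helicase domain (genotype […], from patient-derived RNA) expressed in baculovirus and purified from insect cells, used at 50 nM; IC50 = concentration reducing helicase activity by 50%, relative to DMSO control.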

Data set [15] relates to Hepatitis C virus. As to the kind of experiment: Antiviral activity against HCV 1b infected in human HuH7 cells assessed as inhibition of viral RNA replication at 2.7 uM after 4 days by replicon assay. Type of data set: functional, Hepacivirus hominis. The conditions noted are these: genotype 1b, Huh-7, 96 h. In outline: as §1

pEC50, pIC50: −log10 of the molar value. Activity calls are given as the source filed them. The calls are words filed in the database; no cut-off is given here.

With `COc1cccc2c(=O)c3cccc(C(=O)Nc4cc(Cl)ccn4)c3[nH]c12`, in data set [1], the pIC50 was 4.45. In addition, in the data set with Hepatitis C virus [2], the inhibition at 5.8 µM was 30%. The compound also registered a CC50 at 72 h in data set [3] of 171 µM.

In the case of `O=C(Nc1ccncc1)c1cccc2c(=O)c3cccc(OCc4ccccc4)c3[nH]c12`, in data set [1], the pIC50 is 5.10. Besides, the negative-log EC50 (pEC50) in the data set with Hepatitis C virus [4] was under 4.00. This compound also registered a CC50 at 72 h in data set [3] of over 100 µM.

With `COc1cccc2c(=O)c3cc(Cl)cc(C(=O)Nc4ccccn4)c3[nH]c12`, the pIC50 in [1] was 4.19. Further, the result in the data set on Nucleic Acid [5] was inactive. The pEC50 in the data set with Hepatitis C virus [4] is 5.30. In [3], this compound showed a CC50 at 72 h of 15.8 µM. Besides, the selectivity ratio in data set [6] stood at 3.2.

As for `NC(=O)c1ncn([C@@H]2O[C@H](CO)[C@@H](O)[C@H]2O)n1` [RIBAVIRIN], in the data set with Hepatitis C virus [4], the pEC50 is 4.75. For the same compound, in [3], half-maximal cytotoxicity (CC50 at 72 h) was put at 1060 µM. In addition, the selectivity ratio in [6] amounted to 60.2.

`[N-]=[N+]=N[C@]1(CO)O[C@@H](n2ccc(N)nc2=O)[C@H](O)[C@@H]1O` [4'-AZIDOCYTIDINE] yielded a CC50 at 72 h in data set [3] of over 200 µM. The selectivity ratio in data set [6] was over 143.

Turning to `COc1cccc2c(=O)c3cc(F)cc(C(=O)Nc4cc(Cl)ccn4)c3[nH]c12`, the pIC50 in data set [1] was 4.33. Further, the pEC50 in the data set on Hepatitis C virus [4] was under 4.00. This compound also showed a CC50 at 72 h in data set [3] of over 100 µM.

Regarding `COc1cccc2c(=O)c3cccc(C(=O)Nc4cccnc4)c3[nH]c12`, the outcome in the data set with Nucleic Acid [7] and in the data set on Nucleic Acid [8] was Active. Besides, the pIC50 in [1] is 4.69. For the same compound, the negative-log EC50 (pEC50) with Hepatitis C virus [4] was 5.46. The compound further gave a CC50 at 72 h in [3] of over 100 µM. The selectivity ratio in data set [6] was over 28.

Regarding `COc1cccc2c(=O)c3cccc(C(=O)Nc4ccccn4)c3[nH]c12`, in the data set with Nucleic Acid [7], the outcome was Active. The pIC50 in [1] was 5.21. Besides, the pEC50 in the data set on Hepatitis C virus [4] was 5.64. This compound also returned a CC50 at 72 h in [3] of 2.5 µM. For the same compound, the selectivity ratio in data set [6] came out at 1.1.

On to `COc1cccc2c(=O)c3cc(F)cc(C(=O)Nc4cccnc4)c3[nH]c12`, for which the pIC50 in data set [9] is 4.96; in [1], 5.07; in data set [11] it was 5.07; in [12], 5.00; in data set [14], 5.14. The negative-log EC50 (pEC50) in the data set on Hepatitis C virus [10] was 3.60; with Hepatitis C virus [4], 6.01. In [3], this compound had a CC50 at 72 h of over 1000 µM. Moreover, the selectivity ratio in data set [6] was over 1000. The inhibition at 10 µM in the data set on Hepatitis C virus [13] was found to be 85%.

In the case of `COc1cccc2c(=O)c3cc(F)cc(C(=O)Nc4ccccn4)c3[nH]c12`, the negative-log IC50 (pIC50) in data set [9] was 5.19; in [1] it was 5.33; in [11], 5.33; in data set [12], 5.29. Besides, the inhibition at 2.7 µM in the data set with Hepatitis C virus [15] came to 30%. In data set [3], this compound registered a CC50 at 72 h of over 100 µM.

In turn, `COc1cccc2c(=O)c3cc(Cl)cc(C(=O)Nc4cccnc4)c3[nH]c12` showed a pIC50 in data set [1] of 4.26. Also, in the data set with Hepatitis C virus [4], the pEC50 is 6.02. For the same compound, the CC50 at 72 h in data set [3] was determined as 19.3 µM. Besides, the selectivity ratio in data set [6] was determined as 20.1.

Turning to `COc1cc(NC(=O)c2cccc3c(=O)c4cccc(OC)c4[nH]c23)cc(OC)c1OC`, in data set [1], the pIC50 is 3.12. Further, in the data set with Hepatitis C virus [4], the pEC50 is 3.69. The same compound gave a CC50 at 72 h in [3] of over 500 µM. In addition, the selectivity ratio in [6] was over 2.5.

With `COc1cccc2c(=O)c3cc(Cl)cc(C(=O)Nc4cc(Cl)ccn4)c3[nH]c12`, the pIC50 is 5.96 in data set [9], 5.82 in [1], 5.82 in data set [11] and 5.96 in data set [12]. Also, the pEC50 with Hepatitis C virus [4] was under 4.00. In [3], the CC50 at 72 h was over 100 µM.
